Assay outcomes from PubChem BioAssay.
HKDC1 inh: HKDC1 hexokinase inhibitors, primary screen, biochemical, fluorescence, uHTS; recombinant HKDC1, G6PDH/diaphorase resazurin coupled fluorescence; 340,000 compounds, 0.16% hits; AID 493160, 2011; inhibition, % at 20 µM;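 active means inhibition above about 35% when tested at 20 µM, limit read from the data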;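 further: plate controls were DMSO wells with enzyme for no effect and DMSO wells lacking enzyme for full effect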
Target sequence (Q2TB90 whole entry, looked up): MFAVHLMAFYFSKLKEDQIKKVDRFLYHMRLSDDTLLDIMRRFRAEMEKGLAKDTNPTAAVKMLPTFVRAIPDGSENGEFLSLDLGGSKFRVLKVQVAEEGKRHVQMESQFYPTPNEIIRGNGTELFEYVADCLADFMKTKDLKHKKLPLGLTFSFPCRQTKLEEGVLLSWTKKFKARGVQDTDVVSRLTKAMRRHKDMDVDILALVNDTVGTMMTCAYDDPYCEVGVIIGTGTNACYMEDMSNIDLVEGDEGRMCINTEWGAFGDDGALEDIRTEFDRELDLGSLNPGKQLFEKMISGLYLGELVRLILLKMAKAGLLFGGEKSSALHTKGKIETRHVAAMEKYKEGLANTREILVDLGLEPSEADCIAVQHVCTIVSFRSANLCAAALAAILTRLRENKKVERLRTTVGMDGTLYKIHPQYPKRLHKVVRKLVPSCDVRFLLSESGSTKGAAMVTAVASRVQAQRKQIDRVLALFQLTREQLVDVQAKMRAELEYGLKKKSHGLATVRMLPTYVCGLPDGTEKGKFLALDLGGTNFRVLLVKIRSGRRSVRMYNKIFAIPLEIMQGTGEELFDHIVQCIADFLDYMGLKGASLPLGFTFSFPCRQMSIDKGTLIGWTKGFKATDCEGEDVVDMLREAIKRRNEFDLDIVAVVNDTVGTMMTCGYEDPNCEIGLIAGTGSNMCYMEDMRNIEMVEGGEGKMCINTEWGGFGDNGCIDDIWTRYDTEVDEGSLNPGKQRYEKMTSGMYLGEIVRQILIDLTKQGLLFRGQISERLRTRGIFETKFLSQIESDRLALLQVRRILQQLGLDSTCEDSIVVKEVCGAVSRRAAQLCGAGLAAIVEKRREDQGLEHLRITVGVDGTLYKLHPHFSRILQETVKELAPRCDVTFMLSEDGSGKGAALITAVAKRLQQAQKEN
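test system = in-house recombinant HK5 (HKDC1) enzyme | amount = HKDC1 at 5 µg/mL | control set = DMSO-enzyme wells negative, buffer-substituted wells positive | compound = one dose of 20 µM, 1% DMSO | schedule = reaction time 90 min, room temperature, protected from light | technique = resorufin fluorescence at 613 nm | reagent = glucose with 1 mM ATP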
G6PDH CS: L. mesenteroides G6PDH inhibitors, counter-screen for G6PDH-coupled screening assays, biochemical, Leuconostoc mesenteroides enzyme; glucose-6-phosphate dehydrogenase [Leuconostoc mesenteroides]; Purified L. mesenteroides G6PDH, diaphorase/resazurin coupled fluorescence, 45 min; AID 1020, 2008; inhibition, % at 5 µM; 200,000 compounds, 0.12% hits; in the data active means inhibition above about 50%
PfG6PD inh: PfG6PD enzyme inhibitors, primary screen, biochemical, fluorescence intensity, uHTS | PfGluPho enzyme, NADPH resazurin-diaphorase fluorescence | AID 504690, 2011 | 350,000 compounds, 0.78% hits | inhibition, % at 20 µM;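 active means inhibition reaching at least a set limit at 20 µM in the primary screen, cut at about 59% in these data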;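 further: 0% = DMSO wells with substrate and 100% = DMSO wells lacking glucose-6-phosphate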
Diaphorase inh: diaphorase inhibitors and chemical oxidizers, primary screen, counter-screen for diaphorase-coupled primary assays, biochemical, uHTS, resorufin fluorescence. diaphorase resazurin-to-resorufin fluorescence, NADH, 16 min; bacterial (C. kluyveri) enzyme, not human. inhibition, % at 20 µM. 190,000 compounds, 0.69% hits. AID 1217, 2008;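 active means primary screen inhibition at 20 µM above a set limit, cut at about 50% in these data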;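 further: plate controls were DMSO with full reaction for no effect and wells lacking NADH for full effect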
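Test system: bacterial diaphorase enzyme (C. kluyveri); Quantity: 0.14 U/mL diaphorase, enzyme working solution; Times: reaction incubation of 16 min at room temperature; Measured by: fluorescence of resorufin formed from resazurin, Ex 544/Em 590 nm; Benchmarks: positive control minus NADH, DMSO neutral control.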
HKDC1 act conf2: HKDC1 hexokinase activators, confirmation, biochemical, single concentration; shares compounds with HKDC1 inh; AID 504708, 2011; recombinant HKDC1, G6PDH/diaphorase resazurin fluorescence; active compounds read low; 740 compounds, 14% hits; inhibition, % at 20 µM;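 active means inhibition at or below a set negative limit, negative inhibition meaning the enzyme was activated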
* marks the source's active call; other numbers are inactive results; . = no result shown. Shown are actives, neighbours in structure and some others; about 1.2% of the full set was active somewhere.

SMILES	HKDC1 inh	G6PDH CS	PfG6PD inh	Diaphorase inh	HKDC1 act conf2
COc1ccccc1C(=O)N1CCN(Cc2cccnc2)CC1	-4	.	0	.	.
O=C(O)c1ccc(N2C(=O)/C(=C/c3ccc(-c4ccc([N+](=O)[O-])cc4)o3)C=C2c2ccccc2)cc1	43*	2	25	57*	1
O=C1C(C2=C(O)c3ccccc3C2=O)=Nc2ccccc21	-242	56*	17	10	-162*
COc1ccc(-n2cccc2/C=C2\C(=N)N3N=C(c4ccco4)SC3=NC2=O)cc1	35*	-2	-13	74*	-9
O=C(Nc1ccccc1)C1=C[C@@H](c2ccc(Br)cc2)C[C@@H](OCCCCO)O1	-1	6	10	63*	.
Cc1ccc(NCC(=O)N=Nc2c(O)[nH]c3ccc([N+](=O)[O-])cc23)cc1	5	.	2	.	.
CC(=O)Nc1cccc(NC(=O)CSc2nc(=O)n(CCN3CCOCC3)c3c2CCCC3)c1	-1	.	-6	.	.
Cc1ccc2cc(C(c3nnnn3CC3CCCO3)N3CCCC4(CCCCC4)C3)c(=O)[nH]c2c1 (centres undefined)	0	.	39	.	.
CCN(CC)c1ccc(NC(=O)c2ccccc2F)cc1S(=O)(=O)Nc1ccccc1OC	-5	4	52	29	.
Cc1nn(-c2ccccc2)c(Cl)c1CN(C(=O)CCl)c1ccc(Cl)cc1	38*	3	-5	18	13
O=C(/C=C/Sc1ccccc1)c1ccccc1	36*	2	25	3	2
COc1ccc(-c2nc(CN3CCCCC3c3nccn3C)c(C)o2)c(C)c1C (centres undefined)	1	5	11	2	.
COC(=O)CCC(=O)OC1(C)C(=O)C=C2C=C(C3CC3)N(Cc3ccc(OC)cc3)C=C2C1=O (centres undefined)	17	.	56	.	.
Cc1ccc(CNC(=O)CNS(=O)(=O)c2ccc3c(c2)C(C)(C)C(=O)N3C)cc1	-4	.	10	.	.
CCC1(C)Cc2ccccc2-c2nc(NN)[nH]c(=O)c21 (centres undefined)	4	.	36	.	.
CC(=NNC(=S)N1CC2CCC(CC2)C1)c1ccncn1	-54	.	25	.	-61*
CCC(=O)c1cn(CC(=O)Nc2ccc(C)cc2)c2ccccc12	0	.	-15	.	.
COc1cc(/C=C2/C(=O)NN(c3ccc(Cl)c(Cl)c3)C2=O)cc([N+](=O)[O-])c1O	50*	.	-12	.	33
Cn1c(SSc2ccc(-c3cccnc3)n2C)ccc1-c1cccnc1	-341	.	32	.	-248*
COc1cccc(NC(=O)CN2CCc3ccccc3C2)c1	-5	.	1	.	.
Cc1ccc(S(=O)(=O)N2CCN(C(=O)CN3C(=O)NC4(CCCCC4)C3=O)CC2)c(C)c1	38*	.	-12	.	-18
COC(=O)Cn1c2ccc(F)cc2c2nc(C)sc21	-92	4	13	13	-90*
C[N+]1=C(/C=C/Nc2ccccc2Cl)C(C)(C)c2ccccc21	13	-6	-6	11	.
NC(=O)c1ccc(Oc2cccc3cccnc23)c([N+](=O)[O-])c1	9	18	19	12	.
Cc1ccc2oc(=O)c3cnn(CC(=O)N4CCc5ccccc5C4)c3c2c1	-40	-9	-49	31	-51*
SMILES	HKDC1 inh	G6PDH CS	PfG6PD inh	Diaphorase inh	HKDC1 act conf2
O=C(NCCC(=O)N1CCN(S(=O)(=O)c2ccc(Cl)cc2)CC1)Nc1ccccc1	3	.	3	.	.
CN(C)c1ncnc2c1C(c1ccccc1)C(C)(C)O2 (centres undefined)	-4	.	11	.	.
Cc1ccc(NC(=O)CN2C(=O)S/C(=C/c3ccc(-c4cc(C(=O)O)ccc4C)o3)C2=O)cc1C	43*	9	2	71*	1
CCOC(=O)C1=C(C)NC(C)=C(C(=O)OCC)C1C(=O)OCC(=O)N1CCOCC1	-4	.	-7	.	.
COC(=O)CCCC1=CC2=CC(=O)C(C)(OC(=O)c3cccs3)C(=O)C2=CN1C1CCCC1 (centres undefined)	15	.	44	.	.
CC(N=Cc1cc([N+](=O)[O-])ccc1O)c1ccccc1 (centres undefined)	-5	7	-4	19	.
COC1=CC(=O)C(OC)=C(OC)C1=O	76*	.	120*	.	72
C=CCNC(=S)N/N=C(\C)c1ccccn1	-44	10	37	-12	-6
CNc1snc(C)c1C(=O)OC(C)C(=O)NCc1ccccc1 (centres undefined)	1	.	-7	.	.
COc1cccc(-c2nn(C)c3sc(C(=O)NCc4ccc5c(c4)OCO5)cc23)c1	0	0	17	23	.
Cc1ccc(-c2nc(NC(=O)CSc3cc(C)c4ccccc4n3)ns2)cc1	57*	4	1	66*	-2
CCOc1ccc(/C=C2/SC(=S)N(CCC(=O)Nc3ccc(C(=O)O)cc3)C2=O)cc1	43*	.	-25	.	-42*
CC(=O)N/C(=C\c1ccccc1)C(=O)OCC(=O)N(CC(C)C)c1c(N)n(Cc2ccccc2)c(=O)[nH]c1=O	0	.	-8	.	.
Cc1ccc(NC(=O)CSc2nnc(-c3cccnc3)s2)cc1	-6	-7	34	-9	.
COc1ccccc1N(CC(=O)N/N=C/c1c(O)ccc2ccccc12)S(C)(=O)=O	-40	-12	-9	31	-28
CC1(C)CC[C@]2(C(=O)n3ccnc3)CC[C@]3(C)[C@H](C(=O)C=C4[C@@]5(C)C=C(C#N)C(=O)C(C)(C)[C@@H]5CC[C@]43C)[C@@H]2C1	48*	.	50	.	33
Cc1ccc2nc(COC(=O)c3cccnc3Cl)cc(=O)n2c1	.	.	18	.	.
CC(=O)n1cc(N(C(=O)CCl)c2ccccc2)c2ccccc21	35	.	-1	.	9
Cc1onc(-c2ccccc2)c1C(=O)NNC(=S)NC(=O)c1ccc(Br)cc1	-51	-16	-35	40	-57*
CCOC(=O)C1=C(Cc2ccc(F)cc2)C(=O)c2ccccc2C1=O	73*	62*	98*	25	59
